Measurements as given in ChEMBL document CHEMBL1255429, “Efflux pumps are involved in the defense of Gram-negative bacteria against the natural products isobavachalcone and diospyrone” (2010).
Values after ≈ are worked out from the molar mass of the structure shown.

Columns and labels:
Type in all cases: functional
Escherichia coli [1] = assay: Antimicrobial activity against Escherichia coli AG100 after 18 hrs by rapid INT colorimetric assay; settings: AG100, 18 h
How it was run: (§1)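 Strains precultured overnight on Mueller-Hinton agar. Samples dissolved in DMSO-MHB, serially diluted twofold in MHB, inoculum 1.5 × 10^6 CFU/ml in MHB added; 37°C, 18 h; final DMSO <2.5%. 0.2 mg/ml INT then added, 30 min at 37°C. MIC = lowest concentration preventing yellow-to-pink reduction, i.e. complete growth inhibition.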

Enterobacter cloacae [2] = assay: Antimicrobial activity against Enterobacter cloacae Ec1194 after 18 hrs by rapid INT colorimetric assay; settings: Ec1194, 18 h
How it was run: (§2)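 Strains precultured overnight on Mueller-Hinton agar. Sample dissolved in DMSO-MHB, twofold serial dilutions in MHB, inoculum 1.5 × 10^6 CFU/ml; final DMSO below 2.5%. Incubated 37°C 18 h, then 0.2 mg/ml INT added, 30 min at 37°C. MIC = lowest concentration preventing yellow-to-pink change (complete growth inhibition). DMSO-only wells as negative control.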

Klebsiella pneumoniae [3] = assay: Antimicrobial activity against Klebsiella pneumoniae KP63 after 18 hrs by rapid INT colorimetric assay; settings: KP63, 18 h; how it was run: as §2
Pseudomonas aeruginosa [4] = assay: Antimicrobial activity against Pseudomonas aeruginosa PAO1 after 18 hrs by rapid INT colorimetric assay in presence of efflux pump inhibitor phenylalanine arginine; settings: PAO1, 18 h
Escherichia coli [5] = assay: Antimicrobial activity against Escherichia coli ATCC 10536 after 18 hrs by rapid INT colorimetric assay; settings: ATCC 10536, 18 h; how it was run: as §2
Klebsiella pneumoniae [6] = assay: Antimicrobial activity against Klebsiella pneumoniae KP55 after 18 hrs by rapid INT colorimetric assay; settings: KP55, 18 h; how it was run: as §2
Klebsiella aerogenes [7] = assay: Antimicrobial activity against Enterobacter aerogenes EA298 after 18 hrs by rapid INT colorimetric assay; settings: EA298, 18 h; how it was run: as §1
Klebsiella pneumoniae [8] = assay: Antimicrobial activity against Klebsiella pneumoniae ATCC 11296 after 18 hrs by rapid INT colorimetric assay; settings: ATCC 11296, 18 h; how it was run: as §1
Pseudomonas aeruginosa [9] = assay: Antimicrobial activity against Pseudomonas aeruginosa PA124 after 18 hrs by rapid INT colorimetric assay; settings: PA124, 18 h; how it was run: as §1
Escherichia coli [10] = assay: Antimicrobial activity against Escherichia coli ATCC 8739 after 18 hrs by rapid INT colorimetric assay; settings: ATCC 8739, 18 h; how it was run: as §1
Escherichia coli [11] = assay: Antimicrobial activity against Escherichia coli AG100A after 18 hrs by rapid INT colorimetric assay in presence of efflux pump inhibitor phenylalanine arginine
Escherichia coli [12] = assay: Antimicrobial activity against Escherichia coli AG100A after 18 hrs by rapid INT colorimetric assay; how it was run: as §1
Enterobacter cloacae [13] = assay: Antimicrobial activity against Enterobacter cloacae Ec07769 after 18 hrs by rapid INT colorimetric assay in presence of efflux pump inhibitor phenylalanine arginine; settings: Ec07769, 18 h
Enterobacter cloacae [14] = assay: Antimicrobial activity against Enterobacter cloacae Ec07769 after 18 hrs by rapid INT colorimetric assay; settings: Ec07769, 18 h; how it was run: as §2
Escherichia coli [15] = assay: Antimicrobial activity against Escherichia coli ATCC 8739 after 18 hrs by rapid INT colorimetric assay in presence of efflux pump inhibitor phenylalanine arginine; settings: ATCC 8739, 18 h
How it was run: (§3)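 Broth microdilution MIC in Mueller-Hinton broth with PAßN at a final 20 μg/ml throughout. Twofold dilutions of sample from DMSO-MHB stock; inoculum 1.5 × 10^6 CFU/ml; 18 h at 37°C, final DMSO <2.5%. Growth read by INT (0.2 mg/ml, 30 min, 37°C). MIC taken as lowest concentration with no pink colour.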

Klebsiella pneumoniae [16] = assay: Antimicrobial activity against Klebsiella pneumoniae ATCC 11296 after 18 hrs by rapid INT colorimetric assay in presence of efflux pump inhibitor phenylalanine arginine; settings: ATCC 11296, 18 h
Klebsiella aerogenes [17] = assay: Antimicrobial activity against Enterobacter aerogenes EA3 after 18 hrs by rapid INT colorimetric assay in presence of efflux pump inhibitor phenylalanine arginine; settings: EA3, 18 h
Escherichia coli [18] = assay: Antimicrobial activity against tetracycline-resistant Escherichia coli AG102 after 18 hrs by rapid INT colorimetric assay in presence of efflux pump inhibitor phenylalanine arginine; settings: AG102, 18 h; how it was run: as §3
Klebsiella aerogenes [19] = assay: Antimicrobial activity against Enterobacter aerogenes ATCC 13048 after 18 hrs by rapid INT colorimetric assay; settings: ATCC 13048, 18 h; how it was run: as §2
Klebsiella aerogenes [20] = assay: Antimicrobial activity against Enterobacter aerogenes ATCC 13048 after 18 hrs by rapid INT colorimetric assay in presence of efflux pump inhibitor phenylalanine arginine; settings: ATCC 13048, 18 h
Pseudomonas aeruginosa [21] = assay: Antimicrobial activity against Pseudomonas aeruginosa PAO1 after 18 hrs by rapid INT colorimetric assay; settings: PAO1, 18 h; how it was run: as §1
Escherichia coli [22] = assay: Antimicrobial activity against Escherichia coli AG100 after 18 hrs by rapid INT colorimetric assay in presence of efflux pump inhibitor phenylalanine arginine; settings: AG100, 18 h
Klebsiella aerogenes [23] = assay: Antimicrobial activity against Enterobacter aerogenes EA294 after 18 hrs by rapid INT colorimetric assay; settings: EA294, 18 h; how it was run: as §1
Klebsiella pneumoniae [24] = assay: Antimicrobial activity against Klebsiella pneumoniae KP55 after 18 hrs by rapid INT colorimetric assay in presence of efflux pump inhibitor phenylalanine arginine; settings: KP55, 18 h
Klebsiella aerogenes [25] = assay: Antimicrobial activity against Enterobacter aerogenes EA5 after 18 hrs by rapid INT colorimetric assay; settings: EA5, 18 h; how it was run: as §2
Klebsiella aerogenes [26] = assay: Antimicrobial activity against Enterobacter aerogenes EA298 after 18 hrs by rapid INT colorimetric assay in presence of efflux pump inhibitor phenylalanine arginine; settings: EA298, 18 h
Klebsiella aerogenes [27] = assay: Antimicrobial activity against Enterobacter aerogenes EA3 after 18 hrs by rapid INT colorimetric assay; settings: EA3, 18 h; how it was run: as §2
Klebsiella aerogenes [28] = assay: Antimicrobial activity against Enterobacter aerogenes EA-CM64 after 18 hrs by rapid INT colorimetric assay; settings: EA-CM64, 18 h; how it was run: as §1
Escherichia coli [29] = assay: Antimicrobial activity against tetracycline-resistant Escherichia coli AG100A after 18 hrs by rapid INT colorimetric assay; how it was run: as §1
Pseudomonas aeruginosa [30] = assay: Antimicrobial activity against Pseudomonas aeruginosa PA124 after 18 hrs by rapid INT colorimetric assay in presence of efflux pump inhibitor phenylalanine arginine; settings: PA124, 18 h
Escherichia coli [31] = assay: Antimicrobial activity against tetracycline-resistant Escherichia coli AG102 after 18 hrs by rapid INT colorimetric assay; settings: AG102, 18 h; how it was run: as §1
Klebsiella pneumoniae [32] = assay: Antimicrobial activity against Klebsiella pneumoniae KP63 after 18 hrs by rapid INT colorimetric assay in presence of efflux pump inhibitor phenylalanine arginine; settings: KP63, 18 h
Klebsiella aerogenes [33] = assay: Antimicrobial activity against Enterobacter aerogenes EA289 after 18 hrs by rapid INT colorimetric assay in presence of efflux pump inhibitor phenylalanine arginine; settings: EA289, 18 h
Klebsiella aerogenes [34] = assay: Antimicrobial activity against Enterobacter aerogenes EA5 after 18 hrs by rapid INT colorimetric assay in presence of efflux pump inhibitor phenylalanine arginine; settings: EA5, 18 h
Enterobacter cloacae [35] = assay: Antimicrobial activity against Enterobacter cloacae Ec1194 after 18 hrs by rapid INT colorimetric assay in presence of efflux pump inhibitor phenylalanine arginine; settings: Ec1194, 18 h; how it was run: as §3
Klebsiella aerogenes [36] = assay: Antimicrobial activity against Enterobacter aerogenes EA-CM64 after 18 hrs by rapid INT colorimetric assay in presence of efflux pump inhibitor phenylalanine arginine; settings: EA-CM64, 18 h
Escherichia coli [37] = assay: Antimicrobial activity against Escherichia coli ATCC 10536 after 18 hrs by rapid INT colorimetric assay in presence of efflux pump inhibitor phenylalanine arginine beta-naphthylamide; settings: ATCC 10536, 18 h; how it was run: as §3
Klebsiella aerogenes [38] = assay: Antimicrobial activity against Enterobacter aerogenes EA294 after 18 hrs by rapid INT colorimetric assay in presence of efflux pump inhibitor phenylalanine arginine; settings: EA294, 18 h
Escherichia coli [39] = assay: Antimicrobial activity against tetracycline-resistant Escherichia coli AG100A after 18 hrs by rapid INT colorimetric assay in presence of efflux pump inhibitor phenylalanine arginine; how it was run: as §3
Klebsiella aerogenes [40] = assay: Antimicrobial activity against Enterobacter aerogenes EA289 after 18 hrs by rapid INT colorimetric assay; settings: EA289, 18 h; how it was run: as §2
Klebsiella aerogenes [41] = assay: Antimicrobial activity against Enterobacter aerogenes EA27 after 18 hrs by rapid INT colorimetric assay in presence of efflux pump inhibitor phenylalanine arginine; settings: EA27, 18 h
Klebsiella aerogenes [42] = assay: Antimicrobial activity against Enterobacter aerogenes EA27 after 18 hrs by rapid INT colorimetric assay; settings: EA27, 18 h; how it was run: as §2

Structure (SMILES): O=C(N[C@H](CO)[C@H](O)c1ccc([N+](=O)[O-])cc1)C(Cl)Cl [CHLORAMPHENICOL]
- MIC (Escherichia coli [1]): 4 µg/mL (≈ 12.4 µM)
- MIC (Enterobacter cloacae [2]): 2 µg/mL (≈ 6.19 µM)
- MIC (Klebsiella pneumoniae [3]): > 256 µg/mL
- MIC (Pseudomonas aeruginosa [4]): 8 µg/mL
- MIC (Escherichia coli [5]): 1 µg/mL (≈ 3.09 µM)
- MIC (Klebsiella pneumoniae [6]): 32 µg/mL (≈ 99 µM)
- MIC (Klebsiella aerogenes [7]): 64 µg/mL (≈ 198 µM)
- MIC (Klebsiella pneumoniae [8]): 2 µg/mL (≈ 6.19 µM)
- MIC (Pseudomonas aeruginosa [9]): 256 µg/mL (≈ 792 µM)
- MIC (Escherichia coli [10]): 4 µg/mL (≈ 12.4 µM)
- MIC (Escherichia coli [11]): 0.25 µg/mL
- MIC (Escherichia coli [12]): 0.5 µg/mL (≈ 1.55 µM)
- MIC (Enterobacter cloacae [13]): 256 µg/mL
- MIC (Enterobacter cloacae [14]): > 256 µg/mL
- MIC (Escherichia coli [15]): 1 µg/mL
- MIC (Klebsiella pneumoniae [16]): 2 µg/mL
- MIC (Klebsiella aerogenes [17]): 128 µg/mL
- MIC (Escherichia coli [18]): 2 µg/mL
- MIC (Klebsiella aerogenes [19]): 4 µg/mL (≈ 12.4 µM)
- MIC (Klebsiella aerogenes [20]): 1 µg/mL
- MIC (Pseudomonas aeruginosa [21]): 128 µg/mL (≈ 396 µM)
- MIC (Escherichia coli [22]): 0.25 µg/mL
- MIC (Klebsiella aerogenes [23]): 64 µg/mL (≈ 198 µM)
- MIC (Klebsiella pneumoniae [24]): 4 µg/mL
- MIC (Klebsiella aerogenes [25]): > 256 µg/mL
- MIC (Klebsiella aerogenes [26]): 16 µg/mL
- MIC (Klebsiella aerogenes [27]): > 256 µg/mL
- MIC (Klebsiella aerogenes [28]): 256 µg/mL (≈ 792 µM)
- MIC (Escherichia coli [29]): 32 µg/mL (≈ 99 µM)
- MIC (Pseudomonas aeruginosa [30]): 8 µg/mL
- MIC (Escherichia coli [31]): 32 µg/mL (≈ 99 µM)
- MIC (Klebsiella pneumoniae [32]): 128 µg/mL
- MIC (Klebsiella aerogenes [33]): 128 µg/mL
- MIC (Klebsiella aerogenes [34]): 32 µg/mL
- MIC (Enterobacter cloacae [35]): 1 µg/mL
- MIC (Klebsiella aerogenes [36]): 8 µg/mL
- MIC (Escherichia coli [37]): 0.5 µg/mL
- MIC (Klebsiella aerogenes [38]): 16 µg/mL
- MIC (Escherichia coli [39]): 2 µg/mL
- MIC (Klebsiella aerogenes [40]): > 256 µg/mL
- MIC (Klebsiella aerogenes [41]): 128 µg/mL
- MIC (Klebsiella aerogenes [42]): > 256 µg/mL
